Calls of active or inactive are those of the source. The calls are words filed in the database; no cut-off is given here.
Columns and labels:
[1] = molecular target: T1, Prostaglandin G/H synthase 2 (Homo sapiens) (UniProt P35354); test: Inhibition of human recombinant COX2 assessed as residual activity at 10 uM after 5 mins
T1 sequence (whole entry): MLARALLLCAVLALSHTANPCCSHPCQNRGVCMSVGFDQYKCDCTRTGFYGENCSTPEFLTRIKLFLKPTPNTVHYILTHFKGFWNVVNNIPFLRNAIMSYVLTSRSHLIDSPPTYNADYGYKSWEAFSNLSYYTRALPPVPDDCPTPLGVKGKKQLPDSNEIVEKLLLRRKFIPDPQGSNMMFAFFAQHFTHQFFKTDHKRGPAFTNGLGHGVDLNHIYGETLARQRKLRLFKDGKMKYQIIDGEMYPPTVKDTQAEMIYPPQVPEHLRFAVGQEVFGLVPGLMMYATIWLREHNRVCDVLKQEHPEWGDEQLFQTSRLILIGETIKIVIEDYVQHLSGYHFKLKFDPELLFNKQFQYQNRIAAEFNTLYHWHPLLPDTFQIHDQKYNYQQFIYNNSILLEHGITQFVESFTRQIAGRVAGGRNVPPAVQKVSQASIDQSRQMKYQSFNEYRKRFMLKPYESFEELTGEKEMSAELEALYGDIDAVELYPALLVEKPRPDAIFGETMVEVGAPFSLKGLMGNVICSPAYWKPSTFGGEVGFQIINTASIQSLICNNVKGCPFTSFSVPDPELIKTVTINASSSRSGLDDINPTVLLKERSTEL
Summary of the method: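 Ovine COX-1 (50 units) or human recombinant COX-2 (20 units) in 1 ml 100 mM Tris pH 8 with 5 mM glutathione, 5 µM haemoglobin and 100 µM EDTA. Preincubated with 10 µM compound 5 min at 4 °C, warmed 60 s at 37 °C. Started with AA (5 µM for COX-1, 2 µM for COX-2), run 5 min at 37 °C. 12-HHT extracted and analysed by HPLC. n = 3.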

[2] = molecular target: T2, Polyunsaturated fatty acid lipoxygenase ALOX12 (Homo sapiens) (UniProt P18054); test: Inhibition of 12-lipoxygenase in A23187-stimulated human PMNL assessed as reduction of 12(S)-H(P)ETE formation up to 10 uM preincubated 15 mins by RP-HPLC analysis in presence of exogenous arachidonic acid
T2 sequence (whole entry): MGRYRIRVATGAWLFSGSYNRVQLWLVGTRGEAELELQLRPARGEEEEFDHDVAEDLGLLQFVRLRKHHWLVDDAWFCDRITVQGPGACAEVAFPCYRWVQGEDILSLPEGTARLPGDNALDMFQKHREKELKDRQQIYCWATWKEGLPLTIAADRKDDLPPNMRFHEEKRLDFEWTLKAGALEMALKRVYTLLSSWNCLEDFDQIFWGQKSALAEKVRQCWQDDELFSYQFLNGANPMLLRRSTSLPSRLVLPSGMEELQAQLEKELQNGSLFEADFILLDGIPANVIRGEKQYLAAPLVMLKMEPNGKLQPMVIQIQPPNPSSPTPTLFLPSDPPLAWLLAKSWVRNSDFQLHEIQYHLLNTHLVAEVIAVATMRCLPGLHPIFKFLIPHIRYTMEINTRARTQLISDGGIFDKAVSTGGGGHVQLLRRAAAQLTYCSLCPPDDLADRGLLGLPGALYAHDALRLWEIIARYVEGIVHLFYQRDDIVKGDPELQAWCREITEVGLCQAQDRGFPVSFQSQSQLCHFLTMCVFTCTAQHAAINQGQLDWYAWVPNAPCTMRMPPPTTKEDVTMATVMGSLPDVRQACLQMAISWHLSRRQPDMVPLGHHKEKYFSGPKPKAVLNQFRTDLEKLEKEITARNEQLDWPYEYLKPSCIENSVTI
Summary of the method: (§1)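 Freshly isolated human PMNL (5 × 10⁶/ml PGC buffer: PBS pH 7.4, 1 mg/ml glucose, 1 mM CaCl₂) preincubated with compound 15 min at 37 °C. Stimulated with 2.5 µM A23187 plus exogenous AA for 10 min at 37 °C. Stopped with methanol, PGB₁ added as internal standard, lipoxygenase products analysed by HPLC. Mean of n = 3–5.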

[3] = molecular target: T3, Polyunsaturated fatty acid 5-lipoxygenase (Homo sapiens) (UniProt P09917); test: Inhibition of 5-lipoxygenase in LPS/fMLP-stimulated human PMNL assessed as enzyme product formation preincubated 15 mins by ELISA analysis; details: in the assay text read “10 mins” for “15 mins”
T3 sequence (whole entry): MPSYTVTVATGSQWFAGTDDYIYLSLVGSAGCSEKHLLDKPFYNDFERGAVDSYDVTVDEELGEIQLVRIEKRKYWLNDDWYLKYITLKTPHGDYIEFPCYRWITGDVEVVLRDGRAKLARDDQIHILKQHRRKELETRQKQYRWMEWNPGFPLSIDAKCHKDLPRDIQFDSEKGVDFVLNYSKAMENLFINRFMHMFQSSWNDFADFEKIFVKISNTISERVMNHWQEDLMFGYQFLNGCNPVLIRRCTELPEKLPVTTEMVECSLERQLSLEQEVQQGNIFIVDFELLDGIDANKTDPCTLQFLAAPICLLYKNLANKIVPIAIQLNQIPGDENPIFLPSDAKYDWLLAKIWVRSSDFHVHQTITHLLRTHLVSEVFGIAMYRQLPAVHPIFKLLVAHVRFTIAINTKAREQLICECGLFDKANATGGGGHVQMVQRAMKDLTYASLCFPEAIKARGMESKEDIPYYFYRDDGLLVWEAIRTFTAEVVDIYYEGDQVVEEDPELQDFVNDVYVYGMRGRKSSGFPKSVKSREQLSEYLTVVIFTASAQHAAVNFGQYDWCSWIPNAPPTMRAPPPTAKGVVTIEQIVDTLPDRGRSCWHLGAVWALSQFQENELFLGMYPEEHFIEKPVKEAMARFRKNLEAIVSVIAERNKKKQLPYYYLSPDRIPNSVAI
Summary of the method: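 Human PMNL in PBS/glucose primed with 1 µg/ml LPS for 10 min at 37 °C, then 0.3 U/ml adenosine deaminase added. After another 10 min, cells given compound (0.3–10 µM) for 10 min, then stimulated with 1 µM fMLP. LTB₄ measured by ELISA.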

[4] = molecular target: T3, Polyunsaturated fatty acid 5-lipoxygenase (Homo sapiens); test: Inhibition of human recombinant 5-lipoxygenase expressed in Escherichia coli BL21 assessed as enzyme product formation measured after washout
Summary of the method: (§2)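 Human 5-LO expressed in E. coli BL21 (pT3-5LO), affinity-purified and used at once. 0.5 µg enzyme in 1 ml PBS/EDTA with 1 mM ATP preincubated with compound 5–10 min at 4 °C, then warmed 30 s at 37 °C. Reaction started with 2 mM CaCl₂ and AA (routinely 20 µM), with or without 1 µM 13(S)-HpODE. Run 10 min at 37 °C, stopped with ice-cold methanol, products analysed by HPLC. Washout: 10-fold dilution (10 to 1 µM).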

[5] = molecular target: T3, Polyunsaturated fatty acid 5-lipoxygenase (Homo sapiens); test: Inhibition of human recombinant 5-lipoxygenase expressed in Escherichia coli BL21 assessed as enzyme product formation measured up to 30 uM in presence of 13(S)-HpODE; summary of the method: as §2
[6] = molecular target: T4, Polyunsaturated fatty acid 5-lipoxygenase (Homo sapiens, UniProt P09917); test: Inhibition of 5-lipoxygenase in A23187-stimulated human PMNL assessed as enzyme product formation preincubated 15 mins by RP-HPLC analysis in presence of exogenous arachidonic acid; summary of the method: as §1
T4 sequence (P09917 whole entry): T3 sequence (whole entry)

In the case of `CCCCC(Sc1ccc(OCCCOc2ccc(-c3ccccc3)cc2)cc1)C(=O)O` (stereo unspecified), the inhibition [1] is reported as “inactive”, the inhibition [2] is reported as “inactive” and the inhibition [3] is reported as “Active”. For the same compound, the inhibition [4] was “Active”, the inhibition [5] was “Active” and the IC50 [6] was 0.9 µM.

Source: ChEMBL document CHEMBL1777776, “Identification of 2-mercaptohexanoic acids as dual inhibitors of 5-lipoxygenase and microsomal prostaglandin E₂ synthase-1” (Bioorg Med Chem, 2011)
